Assay outcomes deposited in PubChem BioAssay by several laboratories.
UBC13 inh = UBC13 polyubiquitin chain formation inhibitors, primary screen, biochemical, TR-FRET, uHTS; actives 0.47% (n = 330,000); Ubiquitin-conjugating enzyme E2 N (Homo sapiens), P61088; inhibition, % at 20 µM; in the data active = inhibition above about 45%, passing the limit was not always enough
RAD54 inh = inhibitors of human RAD54 branch migration, primary screen, biochemical, fluorescence, single point | actives 0.14% (n = 360,000) | RAD54 Holliday junction branch migration, FAM/BHQ fluorescence | inhibition, % at 10.4 µM | DNA repair and recombination protein RAD54-like (Homo sapiens), Q92698;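 active = mean normalized replicate activity at least 40 and at least half of replicates scoring 40 or more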;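 note: inhibitors cause a drop in the FAM fluorescence signal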
Neddylation inh = inhibitors of cullin neddylation, primary screen, biochemical, TR-FRET, uHTS, NAE and Ubc12. calls only at 25 µM. AID 651699, 2012. actives 0.58% (n = 360,000); in the data active = inhibition above about 36%
DNA FID counter = compounds displacing fluorescent DNA intercalator, primary screen, artefact control for HCV NS3 helicase inhibitor project, biochemical, FID fluorescence. actives 0.17% (n = 290,000). inhibition, % at 7.9 µM. DNA fluorescent intercalator displacement; in the data active = inhibition above about 37%;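 note: higher means more ethidium bromide displaced from hairpin DNA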
Apaf1 inhib = inhibitors of human Apaf-1 apoptosome, primary screen, biochemical, DEVD-Rh110 fluorescence, uHTS; inhibition, % at 20 µM; Apoptotic protease-activating factor 1 (Homo sapiens), O14727; actives 0.71% (n = 330,000); reconstituted apoptosome caspase-3 activity; active = inhibition of at least 40% at 20 µM
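Medium: Hepes buffer, pH 7.5 / System: biochemical Apaf-1 apoptosome reconstitution / Measured by: Rh110 fluorescence, excitation 480 nm, emission 540 nm / Times: compound with Apaf-1, dATP, procaspase-3 30 min, then 50 min reaction, room temperature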
RAD52 inh = RAD52 DNA annealing inhibitors, primary screen, biochemical, FRET, single point, set 2 | DNA repair protein RAD52 homolog (Homo sapiens), P43351 | recombinant RAD52 DNA annealing, FRET fluorescence | inhibition, % at 18.7 µM | actives 0.46% (n = 360,000) | AID 651710, 2012;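 active = every replicate showing at least 50% inhibition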
Target sequence (P43351 whole entry, looked up): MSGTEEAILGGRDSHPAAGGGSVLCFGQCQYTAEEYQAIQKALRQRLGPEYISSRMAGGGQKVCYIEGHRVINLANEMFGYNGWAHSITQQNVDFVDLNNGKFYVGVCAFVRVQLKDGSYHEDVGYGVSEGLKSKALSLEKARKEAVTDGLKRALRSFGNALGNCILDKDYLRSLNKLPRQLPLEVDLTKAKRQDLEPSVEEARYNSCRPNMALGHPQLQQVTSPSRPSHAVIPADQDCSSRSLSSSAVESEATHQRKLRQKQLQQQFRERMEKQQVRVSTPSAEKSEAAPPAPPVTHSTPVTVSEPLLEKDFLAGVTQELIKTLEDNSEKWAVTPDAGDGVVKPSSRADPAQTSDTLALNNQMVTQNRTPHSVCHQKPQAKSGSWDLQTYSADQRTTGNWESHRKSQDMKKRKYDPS
Casp3 counter = CASP3 inhibitor validation, counterassay for project on UBE2N polyubiquitination blockers, biochemical, one dose. shares compounds with UBC13 inh. Recombinant caspase-3, Caspase-Glo 3/7 luminescence, 60 min. actives 4% (n = 1,400). AID 488856, 2010. inhibition, % at 20 µM;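 active = mean inhibition across replicates above about 26%, limit read from the data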
UBC13 conf = UBC13 polyubiquitination inhibitors, single-point retest, confirmation, biochemical, TR-FRET, single concentration; AID 488859, 2010; actives 68% (n = 1,400); inhibition, % at 10 µM; shares compounds with UBC13 inh; in the data active = inhibition above about 45%
Apaf-1 inh conf = Apaf-1 inhibitors, single-dose retest, confirmation, biochemical, fluorescence, DEVD-Rh110, 20 µM. reconstituted apoptosome, caspase-3 DEVD-Rh110 fluorescence. AID 504614, 2011. actives 25% (n = 1,800). shares compounds with Apaf1 inhib. inhibition, % at 20 µM;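 active = mean inhibition of at least 40% at 20 µM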
Rh110 quench = Rh110 fluorescence interference by putative Apaf-1 inhibitors, confirmation, artefact control for Apaf-1 inhibitor project, biochemical, 20 µM; activation (fluorescence interference), % at 20 µM; 1,800 tested, under 10 active; quenched caspase reaction; shares compounds with Apaf1 inhib;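 active = signal rise of 40% or more at 20 µM, treated as a fluorescence artifact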
Apaf1 inh interf = fluorescence interference of Apaf-1 inhibitor hits, dose response, artefact control for Apaf-1 inhibitor project. 460 tested, under 10 active. IC50, µM. shares compounds with Apaf1 inhib. fluorescence interference counterscreen, Apaf-1 assay format; call rule not given here
DNA binding = DNA binding of candidate compounds, dose response, artefact control for RAD54 inhibitor project, biochemical, fluorescence polarization, cherry-pick; AC50, µM (titrated, usually from 35 µM); shares compounds with RAD54 inh; actives 8% (n = 460); AID 651673, 2012; Acridine orange-DNA displacement, 20 min;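 active = signal drop giving an AC50 within twice the top valid tested concentration of each sample, actives reach about 35 µM in these data; inactive = activity opposite to expected, plus the rest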;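 note: polarization loss reports compound binding to salmon sperm DNA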
Neddyl conf = blockade of NEDD8 conjugation to cullin – biochemical, TR-FRET, single concentration, confirmation | shares compounds with Neddylation inh | TR-FRET cullin neddylation biochemical assay | calls only at 25 µM | actives 13% (n = 1,800); in the data active = inhibition above about 40%;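 note: neddylation substrate is the cullin 1 ring ligase complex with SKP2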
DNA binder FP = DNA-binding compounds via dye displacement, dose response, artefact control for RAD52 inhibitor project, biochemical, fluorescence polarization, cherry-pick. AC50, µM. shares compounds with RAD52 inh. Salmon sperm DNA/acridine orange FP displacement. actives 8% (n = 1,000). AID 652128, 2013;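 active = fitted half-maximal concentration for signal loss at or below twice the highest dose tested, in every separate run, actives reach about 64 µM in these data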
Hits are given with their value; . = inactive; / = not tested or not shown; + = active, no number. Rows were chosen to be rich in hits. Some 1.6% of all compounds tested hit in one or more screens of this group.

SMILES	UBC13 inh	RAD54 inh	Neddylation inh	DNA FID counter	Apaf1 inhib	RAD52 inh	Casp3 counter	UBC13 conf	DNA binder FP	others
CCN(CC)Cc1cc2[nH]c3c4ccc(Cl)cc4ncc3c2cc1OC	66.7	101.2	.	58.8	.	102.4	.	.	.	DNA binding=.
NCCCCc1ccc2ccc3cccc4ccc1c2c34	48.9	.	+	/	.	52.7	.	84.9	.	Neddyl conf=.
C[C@H]1CN([C@@H](C)CO)C(=O)c2c(c3ccccc3n2C)-c2ccccc2CO[C@H]1CN(C)S(=O)(=O)c1ccc(Cl)cc1	/	.	/	/	/	.	/	/	/
CCOC(=O)c1c(-c2ccc(-c3ccccc3)cc2)csc1NC(=O)CNCCN(C)C	78.6	53.5	.	.	42.2	95.2	.	84.7	.	Apaf-1 inh conf=47.4;Rh110 quench=.;Apaf1 inh interf=.;DNA binding=.
COc1ccc(S(=O)(=O)Nc2ccc3c(c2)C(=O)N([C@H](C)CO)C[C@H](C)[C@H](CN(C)S(C)(=O)=O)O3)cc1	/	.	/	/	/	.	/	/	/
C[C@H](CO)N1C[C@H](C)[C@H](CN(C)S(=O)(=O)c2cccs2)Oc2ccc(NC(=O)NC3CCCCC3)cc2C1=O	/	.	/	/	/	.	/	/	/
CO[C@H]1CN(C)C(=O)c2ccc(NC(C)=O)cc2OC[C@H](C)N(Cc2cccc(F)c2)C[C@@H]1C	/	/	/	/	/	.	/	/	/
CCOC(=O)c1c(-c2ccccc2)oc2ccc(OCC(O)CN(C)C)cc12 (stereo not given)	46.6	.	/	.	.	.	.	52.2	.
CO[C@@H]1CN(C)C(=O)c2cc(NC(=O)C3CCC3)ccc2OC[C@H](C)N(CC2CCCCC2)C[C@H]1C	/	.	/	/	/	.	/	/	/
CCN1CCN(c2ccc(NC(=O)c3ccc(Br)o3)cc2)CC1	.	.	.	.	.	.	/	/	/
C[C@H](CO)N1C[C@H](C)[C@@H](CN(C)Cc2ccccc2)Oc2ccc(NC(=O)C3CC3)cc2C1=O	/	.	/	/	/	.	/	/	/
CCCCCc1cc(=O)oc2c(C(CCN(CC)CC)c3ccc(N(C)C)cc3)c(OC)cc(OC)c12 (stereo not given)	79.9	.	.	/	.	59.7	.	.	.
